According to ChEMBL document CHEMBL1126057, “Highly water-soluble lipophilic prodrugs of the anti-HIV nucleoside analogue 2',3'-dideoxycytidine and its 3'-fluoro derivative” (J Med Chem, 1992):
Values after ≈ are worked out from the molar mass of the structure shown. Blank lines part the entries; values can stand above or below the compound they belong to.

Experiments:
[1] = Half-life in potassium phosphate buffered saline(PBS) at 37 degree C.; format: ADME
Summary of the method: (§1)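 Prodrug at 5 × 10^-5 M in PBS, pH 7.4, incubated at 37 °C. A317 read at regular intervals. Pseudo-first-order rate constant taken from the slope of ln(absorbance) vs time, then converted to t1/2.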

[2] = Partition coefficient (P); conditions: octanol/water
[3] = Half-life in potassium phosphate buffered saline (PBS) at 37 degree C.; format: ADME; summary of the method: as §1
[4] = tested on: CCRF-CEM; test: The compound was tested for the cytotoxicity against HIV from CEM-IW human lymphocyte; format: functional, cell-based
Summary of the method: (§2)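 Cytotoxicity in the same cell cultures as the antiviral assays, measured as 50% growth inhibition by tetrazolium dye assay. Value is the concentration (µM) producing 50% cytotoxicity.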

[5] = The compound was tested for the antiviral activity against Rauscher murine leukemia virus in SC-1 cells; format: functional; conditions: Mus musculus, read-out: ED50 (the source's name)
Summary of the method: (§3)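 UV-XC plaque reduction assay for Rauscher murine leukemia virus in SC-1 cells in culture, in vitro. Value is the concentration (µM) producing 50% antiviral effect.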

[6] = tested on: CCRF-CEM; test: The compound was tested for the antiviral activity against HIV from CEM-IW human lymphocyte; format: functional; conditions: read-out: ED50 (the source's name)
Summary of the method: (§4)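 CEM-IW human lymphocytes in culture; reduction of HIV cytopathic effect. Value is the concentration (µM) producing 50% antiviral effect.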

[7] = The compound was tested for the cytotoxicity in SC-1 cells; conditions: Mus musculus
[8] = The compound was tested for the antiviral activity against Rauscher murine leukemia virus; format: functional; conditions: Mus musculus; read-out: ED50 (the source's name); summary of the method: as §3
[9] = tested on: CCRF-CEM; test: The compound was tested for the antiviral activity against HIV from CEM-IW human lymphocyte,; format: functional; conditions: read-out: ED50 (the source's name); summary of the method: as §4
[10] = The compound was tested for the cytotoxicity against Rauscher murine leukemia virus; format: functional, Mus musculus; summary of the method: as §2
[11] = pKa value of the compound.; format: physicochemical
Summary of the method: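 pKa determined by UV spectroscopy at room temperature.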

[12] = Water solubility of the compound.; format: ADME; conditions: read-out: S
Summary of the method: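 Solubility in double-distilled water at room temperature, in mg/mL.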

[13] = Half-life in 20% serum solution at 37 degree C.; format: ADME, cell-free
Summary of the method: (§5)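 Diisopropylamino prodrugs diluted from 10^-2 M stock into human serum, made up with buffer to 10% or 20% serum, or mixed with serum to 90% serum. Incubated at 37 °C; 50-µL aliquots withdrawn at intervals, diluted with buffer, A317 read. Half-life taken from the pseudo-first-order rate constant, i.e. the slope of ln(absorbance) vs time.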

[14] = Half-life in 90% serum solution at 37 degree C.; format: ADME, cell-free; summary of the method: as §5
[15] = Half-life in 10% serum solution at 37 degree C.; format: ADME, cell-free; summary of the method: as §5
[16] = Half-life in 1N HCl at 37 degree C.; format: ADME
Summary of the method: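 Diisopropylamino prodrugs at 5 × 10^-5 M in 1 N HCl at 37 °C. Absorbance at 317 nm recorded at regular intervals. ln(absorbance) vs time plotted; slope gives the pseudo-first-order hydrolysis rate constant, from which t1/2 was calculated.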

[17] = Half-life in potassium phosphate buffered saline (PBS) at 37 degree C(0% serum solution).; format: ADME; summary of the method: as §1

SMILES: CN(C)/C=N\c1ccn(C2CC(F)C(CO)O2)c(=O)n1 (stereo unspecified)
half-life [1]: 280 min | IC50 [4]: > 200 µM | P [2]: -0.64 | EC50 [5]: 214 µM | EC50 [6]: 230 nM | IC50 [7]: > 1 mM

SMILES: Nc1ccn(C2CC(F)C(CO)O2)c(=O)n1 (stereo unspecified)
IC50 [4]: > 3200 µM | EC50 [8]: 158 µM | P [2]: -0.893 | EC50 [9]: 160 nM | IC50 [10]: > 1 mM | pKa [11]: 4.22 | solubility [12]: 15 mg/mL (≈ 65.4 mM)

SMILES: CC(C)N(/C=N\c1ccn(C2CC(F)C(CO)O2)c(=O)n1)C(C)C (stereo unspecified)
half-life [1]: 3130 min | IC50 [4]: > 200 µM | half-life [13]: 2.35 days | EC50 [9]: 675 nM | EC50 [5]: 518 µM | half-life [14]: 3.61 days | pKa [11]: 5.13 | half-life [15]: 3140 min | solubility [12]: 25 mg/mL (≈ 73.4 mM) | half-life [16]: 348 min | IC50 [7]: > 1 mM

SMILES: O=c1nc(/N=C\N2CCOCC2)ccn1C1CC(F)C(CO)O1 (stereo unspecified)
half-life [1]: 224 min | P [2]: -0.676

SMILES: O=c1nc(/N=C\N2CCCC2)ccn1C1CC(F)C(CO)O1 (stereo unspecified)
half-life [1]: 154 min | P [2]: -0.162

SMILES: O=c1nc(/N=C\N2CCCCC2)ccn1C1CC(F)C(CO)O1 (stereo unspecified)
half-life [1]: 378 min | P [2]: 0.358

SMILES: CCCN(/C=N\c1ccn(C2CC(F)C(CO)O2)c(=O)n1)CCC (stereo unspecified)
half-life [1]: 935 min

Second part, led by results:

half-life [1]: 520 min | P [2]: -0.059
SMILES: CCN(/C=N\c1ccn(C2CCC(CO)O2)c(=O)n1)CC (stereo unspecified)

half-life [1]: 384 min | P [2]: 0.057
SMILES: O=c1nc(/N=C\N2CCCCC2)ccn1C1CCC(CO)O1 (stereo unspecified)

P [2]: -0.951 | half-life [3]: 228 min
SMILES: CN(C)/C=N\c1ccn(C2CCC(CO)O2)c(=O)n1 (stereo unspecified)

half-life [1]: 235 min | P [2]: -0.967
SMILES: O=c1nc(/N=C\N2CCOCC2)ccn1C1CCC(CO)O1 (stereo unspecified)

EC50 [8]: 20.6 µM | half-life [13]: 2.13 days | P [2]: 0.724 | EC50 [9]: 65 nM | half-life [14]: 2.73 days | half-life [17]: 2850 min | pKa [11]: 5.28 | half-life [15]: 2840 min | solubility [12]: > 300 mg/mL | half-life [16]: 234 min
SMILES: CC(C)N(/C=N\c1ccn(C2CCC(CO)O2)c(=O)n1)C(C)C (stereo unspecified)
IC50 [4]: > 200 µM | IC50 [10]: > 1 mM

half-life [1]: 128 min | P [2]: -0.467
SMILES: O=c1nc(/N=C\N2CCCC2)ccn1C1CCC(CO)O1 (stereo unspecified)

EC50 [8]: 2.2 µM | pKa [11]: 4.42 | solubility [12]: 78 mg/mL (≈ 369 mM)
SMILES: Nc1ccn([C@H]2CC[C@@H](CO)O2)c(=O)n1 [ZALCITABINE]
IC50 [10]: > 1 mM

half-life [1]: 610 min | P [2]: 0.227
SMILES: CCN(/C=N\c1ccn(C2CC(F)C(CO)O2)c(=O)n1)CC (stereo unspecified)

half-life [1]: 788 min | P [2]: 0.948
SMILES: CCCN(/C=N\c1ccn(C2CCC(CO)O2)c(=O)n1)CCC (stereo unspecified)
